Measured values pooled from the literature.
Compare with care: the assays were run in different laboratories.
PTGS1: Prostaglandin G/H synthase 1 (PTGS1, Ovis aries, UniProt P05979)
AGTR2: Type-2 angiotensin II receptor (AGTR2, Homo sapiens, UniProt P50052)
BCHE: Cholinesterase (BCHE, Equus caballus, UniProt P81908)

Cc1ccc(-c2nc3ccccc3s2)c(-c2ccc(S(C)(=O)=O)cc2)c1 — inhibition (PTGS1; enzyme activity, inhibitor, absorbance; 10 µM): 9.7%
Cn1cc(-c2cc(F)cc(N3CCn4c(cc5c4CCCC5)C3=O)c2CO)cc(Nc2ccc(N3CCN(C4COC4)CC3)cn2)c1=O — inhibition (Serine/threonine-protein kinase MRCK alpha (CDC42BPA, Homo sapiens, UniProt Q5VT25); enzyme activity, inhibitor; 0.1 µM): 2%
O=C(Nc1ccc(F)c(C(F)(F)F)c1)Nc1nnc(-c2ccncc2)s1 — inhibition (RecQ-like DNA helicase BLM (BLM, Homo sapiens, UniProt P54132); enzyme activity, inhibitor; 50 µM): 99%
CN(CCN1CCC(OC(=O)Nc2ccccc2-c2ccccc2)CC1)C(=O)c1ccc(CN2CCC(C(N)=O)CC2)cc1 — inhibition (AGTR2; ligand displacement, radioligand; 1 µM): -4%
COc1cc2c(cc1OC)C(=O)N(CC1CCN(Cc3cccnc3)CC1)C2 — inhibition (BCHE; enzyme activity, inhibitor, Ellman; 1 µM): 2.7%
NS(=O)(=O)c1ccc(-c2ncccc2-c2nc3ccccc3s2)cc1 — inhibition (PTGS1; enzyme activity, inhibitor, absorbance; 10 µM): 0%
COc1cc2c(cc1OC)C(=O)N(Cc1n[nH]c3ccccc13)C2 — inhibition (BCHE; enzyme activity, inhibitor, Ellman; 1 µM): -2.7%
Cn1cc(-c2cccc(N3CCc4c(sc5c4CC(C)(C)C5)C3=O)c2CO)cc(Nc2ccncn2)c1=O — inhibition (SRSF protein kinase 2 (SRPK2, Homo sapiens, UniProt P78362); enzyme activity, inhibitor; 1 µM): -3%
COc1ccc(-c2ccc(N)cc2-c2nc3ccccc3s2)cc1 — inhibition (PTGS1; enzyme activity, inhibitor, absorbance; 10 µM): 65.4%
COc1ccc(S(=O)(=O)N2CCCCC2)cc1C — inhibition (AGTR2; ligand displacement, radioligand; 10 µM): < 30%
COc1nccc(CN2Cc3cc(OC)c(OC)cc3C2=O)n1 — inhibition (BCHE; enzyme activity, inhibitor, Ellman; 1 µM): 6.1%
C[C@H](C(=O)N[C@H]1COc2ccccc2[C@@H]1S(C)(=O)=O)c1ccc(F)cc1 — inhibition (AGTR2; cell-free assay; 10 µM): 4%
CN(C)Cc1ccc(-c2nc3ccccc3s2)c(-c2cccc(O)c2)c1 — inhibition (PTGS1; enzyme activity, inhibitor, absorbance; 10 µM): 30.7%
COc1cc2c(cc1OC)C(=O)N(CC1CCN(Cc3ccncc3)CC1)C2 — inhibition (BCHE; enzyme activity, inhibitor, Ellman; 1 µM): 8.2%
Cc1ccc(-c2nc3ccccc3s2)c(-c2ccc(S(N)(=O)=O)cc2)c1 — inhibition (PTGS1; enzyme activity, inhibitor, absorbance; 10 µM): 9.6%
C#Cc1n[nH]c2c(-c3cn(C(C)c4ccccn4)c(=O)[nH]c3=O)cc(F)cc12 (stereo not shown) — inhibition (Activin receptor type-1B (ACVR1B, Homo sapiens, UniProt P36896); enzyme activity, inhibitor; 1 µM): 3.8%
COc1cc2c(cc1OC)C(=O)N(CC1CCN(Cc3cccc(C)n3)CC1)C2 — inhibition (BCHE; enzyme activity, inhibitor, Ellman; 1 µM): 3.4%
Cc1ccc(-c2nc3ccccc3s2)c(-c2ccc(O)cc2)c1 — inhibition (PTGS1; enzyme activity, inhibitor, absorbance; 10 µM): 8.4%
COc1cc2c(cc1OC)C(=O)N(Cc1cccc(N3CCCCC3)n1)C2 — inhibition (BCHE; enzyme activity, inhibitor, Ellman; 1 µM): 4.8%
CCCCCCCCCCCC(=O)OC[C@@H](COP(=O)(O)OCCNC(=O)c1ccc(Cn2c(=O)[nH]c3c(N)nc(OCCOC)nc32)cc1)OC(=O)CCCCCCCCCCC — inhibition (Androgen receptor (Ar, Rattus norvegicus, UniProt P15207); ligand displacement, radioligand; 10 µM): 55%
Oc1ccc(-c2ncccc2-c2nc3ccccc3s2)cc1 — inhibition (PTGS1; enzyme activity, inhibitor, absorbance; 10 µM): 12.5%
COc1cc2c(cc1OC)C(=O)N(Cc1cccnc1)C2 — inhibition (BCHE; enzyme activity, inhibitor, Ellman; 1 µM): -12.2%
